The test system of test [1] is Mus musculus. Nature of the test: Antinociceptive activity against acetic acid-induced abdominal constrictions in Swiss mouse assessed as maximal inhibition at 10 mg/kg, ip pretreated 30 mins before acetic acid challenge. Format: functional. The note with it: Abdomen, route intraperitoneal. The essentials: (§1)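 Swiss mice (25–35 g), 10 ml/kg ip of compound (1–60 mg/kg) or 0.9% NaCl control, given 30 min before ip 0.6% acetic acid. Abdominal constrictions with hind-limb stretching counted cumulatively over 20 min, mice in separate glass funnels at 20–22 °C. Groups of six to eight. ID50 is the geometric mean with 95% confidence limits, found by graphical interpolation.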

The test system of test [2] is Mus musculus. Nature of the test: Antinociceptive activity against acetic acid-induced abdominal constrictions in po dosed Swiss mouse pretreated 30 mins before acetic acid challenge. The class given is functional. As to conditions: Abdomen, read-out: ID50 (the source's name). The essentials: (§2)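 Oral pretreatment (50–200 mg/kg) of Swiss mice before ip 0.6% acetic acid. Writhing (abdominal contractions plus hind-limb stretching) counted cumulatively for 20 min at 20–22 °C. Six animals per group, mean ± s.e.m. ID50 with 95% confidence limits obtained by graphical interpolation.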

Test [3] concerns Mus musculus. Nature of the test: Antinociceptive activity against formalin-induced paw pain in ip dosed Swiss mouse pretreated 30 mins before formalin challenge assessed after 0 to 5 mins. Format: functional. As to conditions: for ED50: read-out: ID50 (the source's name). The essentials:
(§3)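 Mice given compound (6–30 mg/kg, ip) or saline 30 min before intraplantar injection into the right hind paw of 20 µl 2.5% formalin (0.92% formaldehyde) in saline. Paw-licking time scored in a glass cylinder with a 45° mirror, 0–5 min (early phase) and 15–30 min (late phase). n = 6. ID50 as geometric mean with 95% confidence limits.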

Test [4] concerns Mus musculus. Nature of the test: Antinociceptive activity against capsaicin-induced paw pain in Swiss mouse assessed as maximal inhibition at 10 mg/kg, ip pretreated 30 mins before capsaicin challenge. Format: functional, organism-based. Also on record: dose 10 mg/kg.
The subject of test [5] is Mus musculus. Nature of the test: Antinociceptive activity against acetic acid-induced abdominal constrictions in ip dosed Swiss mouse pretreated 30 mins before acetic acid challenge. Format: functional. As to conditions: Abdomen; for ED50: read-out: ID50 (the source's name). Summed up: as §1
The subject of test [6] is Mus musculus. Nature of the test: Antinociceptive activity against formalin-induced paw pain in ip dosed Swiss mouse pretreated 30 mins before formalin challenge assessed after 15 to 30 mins. The note with it: for ED50: read-out: ID50 (the source's name). The class given is functional. Summed up: as §3
The subject of test [7] is Mus musculus. Briefly: Antinociceptive activity against acetic acid-induced abdominal constrictions in Swiss mouse at 60 mg/kg, ip pretreated 30 mins before acetic acid challenge. Format: functional, organism-based. The arrangement: dose 60 mg/kg. The note with it: Abdomen. The essentials: as §1
The test system of test [8] is Mus musculus. Briefly: Antinociceptive activity against acetic acid-induced abdominal constrictions in Swiss mouse assessed as maximal inhibition at 200 mg/kg, po pretreated 30 mins before acetic acid challenge. Format: functional. As to conditions: Abdomen. The essentials:
as §2

For test [9], the system named is Mus musculus. Briefly: Antinociceptive activity against acetic acid-induced abdominal constrictions in Swiss mouse assessed as maximal inhibition at 50 mg/kg, po pretreated 30 mins before acetic acid challenge. As to conditions: Abdomen. The class given is functional. The essentials:
as §2

Test [10] has as its system Mus musculus. Briefly: Antinociceptive activity against acetic acid-induced abdominal constrictions in Swiss mouse assessed as maximal inhibition at 100 mg/kg, po pretreated 30 mins before acetic acid challenge. Format: functional. The note with it: Abdomen. Summed up:
as §2

Test [11] concerns Mus musculus. Briefly: Antinociceptive activity against formalin-induced paw pain in Swiss mouse assessed as maximal inhibition at 10 mg/kg, ip pretreated 30 mins before formalin challenge assessed after 0 to 5 mins. Format: functional. As to conditions: route intraperitoneal. Summed up:
as §3

Test [12] deals with Mus musculus. Briefly: Antinociceptive activity against formalin-induced paw pain in Swiss mouse assessed as maximal inhibition at 30 mg/kg, ip pretreated 30 mins before formalin challenge assessed after 0 to 5 mins. The class given is functional. As to conditions: route intraperitoneal. The essentials:
as §3

Test [13] deals with Mus musculus. Nature of the test: Antinociceptive activity against formalin-induced paw pain in Swiss mouse assessed as maximal inhibition at 6 mg/kg, ip pretreated 30 mins before formalin challenge assessed after 15 to 30 mins. Format: functional. As to conditions: route intraperitoneal. The essentials:
as §3

The test system of test [14] is Mus musculus. Nature of the test: Antinociceptive activity against formalin-induced paw pain in Swiss mouse assessed as maximal inhibition at 10 mg/kg, ip pretreated 30 mins before formalin challenge assessed after 15 to 30 mins. Format: functional. The note with it: route intraperitoneal. Summed up: as §3
Test [15] concerns Mus musculus. Briefly: Antinociceptive activity against formalin-induced paw pain in Swiss mouse assessed as maximal inhibition at 30 mg/kg, ip pretreated 30 mins before formalin challenge assessed after 15 to 30 mins. The class given is functional. The note with it: route intraperitoneal. The essentials: as §3
Test [16] has as its system Mus musculus. Nature of the test: Antinociceptive activity against glutamate-induced paw pain in ip dosed Swiss mouse pretreated 30 mins before glutamate challenge. Format: functional. The note with it: read-out: ID50 (the source's name). The essentials: (§4)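 Mice treated ip (6–30 mg/kg) 30 min before intraplantar injection into the right hind paw of 20 µl glutamate in PBS (30 µmol/paw). Time spent licking or biting the paw timed over 0–15 min in glass cylinders. n = 6. ID50 reported with 95% confidence limits.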

Test [17] concerns Mus musculus. Briefly: Antinociceptive activity against glutamate-induced paw pain in Swiss mouse assessed as maximal inhibition at 10 mg/kg, ip pretreated 30 mins before glutamate challenge. The class given is functional. The note with it: route intraperitoneal. The essentials:
as §4

For test [18], the system named is Mus musculus. Briefly: Antinociceptive activity against glutamate-induced paw pain in Swiss mouse assessed as maximal inhibition at 30 mg/kg, ip pretreated 30 mins before glutamate challenge. The class given is functional. As to conditions: route intraperitoneal. Summed up:
as §4

Test [19] concerns Mus musculus. Briefly: Antinociceptive activity against heat-induced paw licking in Swiss mouse assessed as increase in licking latency period at 10 mg/kg, ip pretreated 30 mins before heat challenge by hot plate method. Format: functional, organism-based. Also on record: dose 10 mg/kg. The essentials:
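Mice dosed ip (10 mg/kg), saline, or morphine sc, 30 min before placement on a plate held at 56 ± 1 °C. Latency to hind-paw licking, paw shaking or jumping recorded. Animals with baseline latency above 20 s excluded; cut-off 30 s. n = 6.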
(In hot-plate and tail-flick tests a longer latency is read as antinociception.)

Molecules are shown by their SMILES. Calls of active or inactive are those of the source. Where only a bound is given, the exact number is not on record here.

Turning to `CC(=O)Oc1ccccc1C(=O)O` [ASPIRIN], in [1], the inhibition in vivo (usually how much of the control response was suppressed) at 10 mg/kg worked out at 35%. In addition, in test [2], the ED50 worked out at 605 µmol/kg. The outcome in [3] and in test [4] was inactive.

For the compound `Cc1c(N(C)CS(=O)(=O)O)c(=O)n(-c2ccccc2)n1C` [DIPYRONE SODIUM], the inhibition in vivo at 10 mg/kg in [1] is 33%. Moreover, the figures for the ED50 in test [5], in [3] and in test [6] were 162 µmol/kg, 154 µmol/kg and 264 µmol/kg, respectively.

Take `CC(=O)Nc1ccc(O)cc1` [ACETAMINOPHEN]: the inhibition in vivo at 10 mg/kg in test [1] came out at 38%. The ED50 in [2] amounted to 1140 µmol/kg. For the same compound, the outcome in test [3] and in test [4] was inactive.

For `O=C(Nc1ccc(Cl)cc1)Nc1ccc(C(=O)/C=C/c2ccc(Cl)c(Cl)c2)cc1`, the inhibition in vivo at 10 mg/kg in test [1] is 21.6%. Further, the result in [7] was inactive.

For `O=C(O)Cc1ccccc1Nc1c(Cl)cccc1Cl` [DICLOFENAC], the ED50 was more than 94 µmol/kg in test [3] and 34.5 µmol/kg in test [6].

For `Cc1ccc(/C=C/C(=O)c2ccc(NC(=O)Nc3ccc(Cl)cc3)cc2)cc1`, the inhibition in vivo at 10 mg/kg in test [1] turned out to be 42.8%. Also, in test [5], the Activity entry is “Dose-dependent effect” and the ED50 was 39.7 µmol/kg.

For `O=C(/C=C/c1ccccc1)c1ccc(NC(=S)Nc2ccc(Cl)cc2)cc1`, the inhibition in vivo at 10 mg/kg in test [1] was 94.5%; in [11] it was 37.8%; in test [14], 62.6%; in [17], 42.6%. Moreover, the inhibition in vivo at 200 mg/kg in test [8] came out at 55%. In addition, the Activity result in [5], in test [3] and in test [6] was “Dose-dependent effect” in each case. Also, the ED50 in [5] worked out at 3.03 µmol/kg; in [2], 378 µmol/kg; in test [3] it was 69.3 µmol/kg; in test [6], 26.9 µmol/kg; in test [16], 62.1 µmol/kg. Further, the inhibition in vivo at 50 mg/kg in [9] stood at 23.5%. In addition, in test [10], the inhibition in vivo at 100 mg/kg is 43.4%. For the same compound, the inhibition in vivo at 30 mg/kg turned out to be 53.9% in test [12], 78.7% in test [15] and 58.3% in test [18]. The inhibition in vivo at 6 mg/kg in [13] is 51%. The outcome in [4] and in test [19] was inactive.

Consider `COc1ccc(/C=C/C(=O)c2ccc(NC(=S)Nc3ccc(Cl)cc3)cc2)cc1`, for which the inhibition in vivo at 10 mg/kg in [1] is 92%. For the same compound, in test [5], the Activity entry was “Dose-dependent effect” and the ED50 came to 10.4 µmol/kg.

Regarding `Cc1ccc(/C=C/C(=O)c2ccc(NC(=S)Nc3ccc(Cl)cc3)cc2)cc1`, in test [1], the inhibition in vivo at 10 mg/kg came out at 75.3%. In test [5], the Activity entry is “Dose-dependent effect” and the ED50 came out at 13.1 µmol/kg.

In the case of `O=C(/C=C/c1ccc(Cl)cc1)c1ccc(NC(=S)Nc2ccc(Cl)cc2)cc1`, the inhibition in vivo at 10 mg/kg in test [1] came to 100%. Besides, in test [5], the Activity entry was “Dose-dependent effect” and the ED50 is 7.59 µmol/kg.

With `O=C(/C=C/c1ccc(Cl)c(Cl)c1)c1ccc(NC(=S)Nc2ccc(Cl)cc2)cc1`, the inhibition in vivo at 10 mg/kg in [1] was 97.5%. For the same compound, in test [5], the Activity result was “Dose-dependent effect” and the ED50 was determined as 6.15 µmol/kg.

Regarding `O=C(Nc1ccc(Cl)cc1)Nc1ccc(C(=O)/C=C/c2ccc(Cl)cc2)cc1`, in test [1], the inhibition in vivo at 10 mg/kg was determined as 51%. Moreover, in test [5], the Activity entry is “Dose-dependent effect” and the ED50 was 45.4 µmol/kg.

Regarding `COc1ccc(/C=C/C(=O)c2ccc(NC(=O)Nc3ccc(Cl)cc3)cc2)cc1`, in [1], the inhibition in vivo at 10 mg/kg stood at 84.4%. Further, in test [5], the Activity result is “Dose-dependent effect” and the ED50 stood at 31.1 µmol/kg.

On to `O=C(Nc1ccc(Cl)cc1)Nc1ccc(C(=O)/C=C/c2ccccc2)cc1`, for which the inhibition in vivo at 10 mg/kg in test [1] is 74.6%. For the same compound, in test [5], the Activity result was “Dose-dependent effect” and the ED50 was found to be 7.25 µmol/kg.
